Screens from PubChem BioAssay.
The list is not random: actives were taken first. Their share in the collection is about 2.5%.
PAD4 FP inh = human PAD4 inhibitors, primary screen, biochemical, fluorescence polarization, 1536-well format; recombinant PAD4, RCA probe fluorescence polarization; actives 0.41% (n = 330,000); inhibition, % at 6.36 µM; Protein-arginine deiminase type-4 (Homo sapiens), Q9UM07;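 active = percent inhibition above a cutoff equal to the mean of all tested compounds plus 3 SD, cut at about 15% in these data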;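 also: 0% = PAD4 with RCA probe and DMSO and 100% = probe without PAD4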
GSTO1 counter = inhibitors of recombinant GSTO1, primary screen, counter-screen for RBBP9 inhibitor project, biochemical, fluorescence polarization; inhibition, % at 5.96 µM; Glutathione S-transferase omega-1 (Homo sapiens), P78417; activity-based probe fluorescence polarization; actives 1.1% (n = 300,000);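 active = inhibition above the campaign mean inhibition plus 3 SD, cut at about 35% in these data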;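 also: 0% = GSTO1-1 with DMSO and 100% = wells lacking GSTO1-1 enzyme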
TDP2 absorb = human TDP2 enzyme inhibitors, primary screen, biochemical, epi absorbance, recombinant enzyme. Tyrosyl-DNA phosphodiesterase 2 (Homo sapiens), O95551. actives 0.34% (n = 370,000). T5PNP hydrolysis, p-nitrophenol absorbance 415 nm. inhibition, % at 12.8 µM;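 active = inhibition above the mean of all tested compounds plus 3 SD, set per campaign, cut at about 25% in these data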;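 also: 0% = DMSO with enzyme and 100% = buffer with substrate but no TDP2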
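Evaluation: % inhibition relative to enzyme-containing and enzyme-free wells. Material: recombinant human TDP2. Benchmarks: enzyme-free and DMSO wells. Timing: enzyme reaction with compound for 2 h at 37 °C. Compound dosing: 12.8 µM only. Measured by: p-Nitrophenol epi absorbance. Reagent: T5PNP substrate at 5 mM, a TopII-DNA adduct mimic. Replication: single well per compound.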
PRMT1 FP inh = PRMT1 methyltransferase inhibitors, primary screen, biochemical, fluorescence polarization; Protein arginine N-methyltransferase 1 (Homo sapiens), Q99873; recombinant PRMT1, activity-based probe fluorescence polarization; inhibition, % at 2.79 µM; actives 1.3% (n = 370,000);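 active = inhibition above about 21% made by adding two undisclosed values, limit read from the data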
Fh CTSL1 inh = Fasciola hepatica cathepsin L1 inhibitors, primary screen, counter-screen for PFM18AAP inhibitor project, biochemical, QFRET, fluorogenic peptide substrate; recombinant F. hepatica cathepsin L1, Z-Leu-Arg-MCA fluorescence; inhibition, % at 5.96 µM; actives 0.49% (n = 300,000); AID 1906, 2009;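 active = inhibition above the mean of all tested compounds plus 3 SD, set per screening campaign, cut at about 17% in these data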;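 also: 0% = plate median of test compound wells and 100% = 1 µM Z-Phe-Ala-diazomethylketone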
TDP2 inh conf = human TDP2 enzyme inhibitors, retest, confirmation, biochemical, epi absorbance, recombinant enzyme | inhibition, % at 12.8 µM | actives 22% (n = 1,100) | shares compounds with TDP2 absorb | absorbance read-out; in the data active = inhibition above about 25%;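 also: 0% = vehicle with enzyme and 100% = no enzyme buffer only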
Starred values were filed as active, the others as inactive; / = no result shown.

SMILES	PAD4 FP inh	GSTO1 counter	TDP2 absorb	PRMT1 FP inh	Fh CTSL1 inh	TDP2 inh conf
CCCCNC(=O)C[C@H]1C[C@@]2(C(=O)OC)C(=C[C@H](C3CCCC3)O[C@@H]2C)N(CCc2ccc(OC)c(OC)c2)C1=O	/	/	-10	4	/	/
O=C(O)c1cccc(Cn2c(Cl)c(/C=N/NC(=O)c3ccccc3Cl)sc2=O)c1	1	1	-3	7	3	/
O=C(CCn1c(=O)oc2ccc(Cl)cc21)N1CCN(c2ccccc2)CC1	9	5	25*	-2	1	-1
CN1CCN(CC(=O)Nc2nc3ccccc3s2)CC1	4	5	25*	-1	0	3
Cc1[nH][nH]c(=O)c1C(c1cc(Br)ccc1O)c1c(C)[nH][nH]c1=O	-4	26	30*	-5	-1	16
COc1ccc(CNCCCC(=O)Nc2c(Cl)ccc(C)c2Cl)cc1OC	-1	2	29*	-2	0	8
CC(=O)Nc1c(-c2ccc(C)cc2)nc2ncccn12	/	/	2	0	/	/
CCCCCCC1CC(CCc2nc(=S)[nH][nH]2)C(=O)O1 (centres undefined)	3	3	4	8	1	/
COc1ccc(/C=N/NC(=O)c2nnn(-c3nonc3N)c2CN(C)c2ccccc2)cc1	5	2	27*	-3	1	7
COc1ccc(S(=O)(=O)N2CCC(C(=O)NCc3ccncc3)CC2)cc1	-1	2	26*	1	2	1
